# Results of several laboratories.
SMILES,test,system,conditions,measurement,value
CC[C@H](C)[C@H](NC(=O)[C@H](CO)NC(=O)[C@H](CCCNC(=N)N)NC(C)=O)C(=O)N[C@H]1CSSC[C@@H](C(=O)N[C@H](C(N)=O)[C@@H](C)O)NC(=O)[C@H](CCCNC(=N)N)NC(=O)[C@H](Cc2c[nH]cn2)NC(=O)[C@H](Cc2cccc3ccccc23)NC(=O)CNC(=O)[C@H](Cc2c[nH]c3ccccc23)NC(=O)[C@H](CC(=O)O)NC(=O)[C@H](CCC(N)=O)NC(=O)[C@H](Cc2c[nH]c3ccccc23)NC(=O)[C@H](C(C)C)NC1=O,,PBS,pH 7.4,solubility,390 µg/mL
Nc1ncc(-c2nc(N3CCOCC3)nc(N3CCOCC3)n2)c(C(F)F)n1,shake flask,FaSSIF,24 h,thermodynamic solubility,7.6 µM
OC(c1ccc(F)cc1)C(F)(F)CCN1CCC(O)(c2ccc(Cl)cc2)CC1 (racemic),,PBS,"2 h, pH 7.4, 25 °C",kinetic solubility,3.4 µM
CCCc1ccc(-c2ccc([C@@H](CO)C(=O)N[C@H](C)c3ccccc3)cc2)cc1,,PBS,pH 7.4,kinetic solubility,< 1 µM
CC(C)CCC[C@@H](C)[C@H]1CC[C@H]2[C@@H]3CC=C4C[C@@H](OCCCNC(=O)CCC(=O)NCCCC[C@H](NC(=O)[C@H]5CCCN5C(=O)[C@H](CCC(=O)O)NC(=O)[C@H](C)NC(=O)[C@@H](NC(=O)C[C@H](O)[C@H](CC(C)C)NC(=O)[C@H](CC(N)=O)NC(=O)[C@@H](NC(=O)[C@@H](N)CCC(=O)O)C(C)C)C(C)C)C(N)=O)CC[C@]4(C)[C@H]3CC[C@]12C,,aqueous buffer,pH 6.5,thermodynamic solubility,> 3000 µg/mL
C#Cc1ccc2c(c1)C(c1ccccn1)=NCc1c(-c3cnco3)ncn1-2,,water,"90 min, 37 °C",kinetic solubility,517 µg/mL
CC[C@H](C)[C@H](NC(C)=O)C(=O)N[C@H]1CSSC[C@@H](C(=O)N[C@H](C(N)=O)[C@@H](C)O)NC(=O)[C@H](CCCNC(=N)N)NC(=O)[C@H](Cc2cnc[nH]2)NC(=O)[C@H](Cc2cccc3ccccc23)NC(=O)CNC(=O)[C@H](Cc2c[nH]c3ccccc23)NC(=O)[C@H](CC(=O)O)NC(=O)[C@H](CCC(N)=O)NC(=O)[C@H](Cc2cn(C)c3ccccc23)NC(=O)[C@H](C(C)C)NC1=O,,PBS,pH 7.4,solubility,110 µg/mL
O=C1C=C(N(Cc2ccc(Cl)nc2)CC(F)F)CO1,,water,pH 4,solubility,3200 µg/mL
CC(=O)N[C@@H](CC(N)=O)C(=O)N[C@@H](CC(N)=O)C(=O)N[C@@H](CC(C)C)C(=O)N[C@H]1CSSC[C@@H](C(=O)N[C@H](C(N)=O)[C@@H](C)O)NC(=O)[C@H](CCCNC(=N)N)NC(=O)[C@H](Cc2c[nH]cn2)NC(=O)[C@H](Cc2cccc3ccccc23)NC(=O)CNC(=O)[C@H](Cc2c[nH]c3ccccc23)NC(=O)[C@H](CC(=O)O)NC(=O)[C@H](CCC(N)=O)NC(=O)[C@H](Cc2c[nH]c3ccccc23)NC(=O)[C@H](C(C)C)NC1=O,,PBS,pH 7.4,solubility,270 µg/mL
Clc1ccc(CSc2nnc(-c3ccccn3)n2Cc2ccco2)cc1Cl,,aqueous buffer,pH 7.4,solubility,0.14 µg/mL
